Activity, inhibition and Kd data for two compounds are collected here from ChEMBL document CHEMBL5705891, “Small-molecule kinase inhibitors provide insight into Mps1 cell cycle function” (Nat Chem Biol, 2010).

Active and inactive are the calls of the source. The calls are words filed in the database; no cut-off is given here.

Broadly, the Kd is the equilibrium constant for the complex coming apart.

For data set [1], the target named is Serine/threonine-protein kinase RIO1 (Homo sapiens) (UniProt Q9BRS2). Kind of data set: Inhibition of RIOK1 (unknown origin) assessed as residual enzyme activity at 10 uM by Ambit kinase binding assay relative to control.
Data set [2] deals with Receptor-interacting serine/threonine-protein kinase 4 (Homo sapiens) (UniProt P57078). Kind of data set: Inhibition of RIPK4 (unknown origin) assessed as residual enzyme activity at 10 uM by Ambit kinase binding assay relative to control.
Data set [3] has as its target MAP kinase-interacting serine/threonine-protein kinase 2 (Homo sapiens) (UniProt Q9HBH9). Kind of data set: Inhibition of MKNK2 (unknown origin) assessed as residual enzyme activity at 10 uM by Ambit kinase binding assay relative to control.
In data set [4] the target is Aurora kinase C (Homo sapiens) (UniProt Q9UQB9). Kind of data set: Inhibition of AURKC (unknown origin) assessed as residual enzyme activity at 10 uM by Ambit kinase binding assay relative to control.
For data set [5], the target named is Serine/threonine-protein kinase ULK3 (Homo sapiens) (UniProt Q6PHR2). Kind of data set: Inhibition of ULK3 (unknown origin) assessed as residual enzyme activity at 10 uM by Ambit kinase binding assay relative to control.
The target of data set [6] is TRAF2 and NCK-interacting protein kinase (Homo sapiens) (UniProt Q9UKE5). Kind of data set: Inhibition of TNIK (unknown origin) assessed as residual enzyme activity at 10 uM by Ambit kinase binding assay relative to control.
Data set [7] concerns the target Serine/threonine-protein kinase 26 (Homo sapiens) (UniProt Q9P289). Kind of data set: Inhibition of MST4 (unknown origin) assessed as residual enzyme activity at 10 uM by Ambit kinase binding assay relative to control.
Data set [8] concerns the target Aurora kinase B (Homo sapiens) (UniProt Q96GD4). Kind of data set: Inhibition of Aurora B phosphorylation at Thr232 in human U2OS cells by Western blot analysis. It counts as cell-based. The method, boiled down: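 Thymidine-released U2OS cells were treated with inhibitor or DMSO for 1 hr before mitotic entry, then with taxol (1 μM) plus MG132 (10 μM). Mitotic cells were collected by shake-off and immunoblotted for phospho-Aurora B (Thr232). Cyclin B served as the mitotic marker and the Mps1 mobility shift as autophosphorylation.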
On the technique in general: A western blot detects proteins with antibodies after separation by electrophoresis.

In data set [9] the test system is U2OS. Kind of data set: Reversal of paclitaxel-induced mitotic arrest in human U2OS cells assessed as Ser10 phosphorylated Histone H3-positive 4c population at 10 uM incubated for 16 hrs by flow cytometry (reference value: 25 %). It counts as functional. Background: Flow cytometry measures light scatter and fluorescence of single cells or particles in a stream.

Data set [10] addresses Insulin receptor-related protein (Homo sapiens, UniProt P14616). Kind of data set: Binding affinity to INSRR (unknown origin) assessed as dissociation constant by Ambit kinase binding assay.
The subject of data set [11] is U2OS. Kind of data set: Induction of multipolar anaphases in thymidine-treated human U2OS cells expressing H2B-GFP and Plk4 overexpression measured for 30 mins by time lapse imaging analysis. The format is functional, cell-based. The procedure, abridged:
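Doxycycline-inducible Plk4 U2OS cells expressing H2B-GFP were blocked with thymidine for 18 hrs and released into doxycycline (2 μg·ml⁻¹) for 10 hrs. A second 18-hr thymidine block followed, then release for 6 hrs before 5 μM inhibitor, with or without Plk4 induction. Cells were imaged by time-lapse at 37°C, 5% CO₂, timed from NEBD, and bipolar versus multipolar anaphases were scored. Values are mean ± SD of 3 independent experiments.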

In data set [12] the test system is UTRM10. Kind of data set: Induction of chromosome mis-segregation in UTRM10 cells (unknown origin) expressing LAP-tagged Mps1 M602Q mutant co-transfected with H2B-EYFP at 10 uM by time-lapse microscopy. It counts as functional, cell-based.
In data set [13] the test system is HCT-116. Kind of data set: Induction of aneuploidy in human HCT-116 cells at 10 uM incubated for 4 days by FACS analysis. As to conditions: time 4.0 day. The format is functional, cell-based. The procedure, abridged: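 HCT116 cells were treated with 10 μM compound or DMSO vehicle for the indicated times up to 96 h, then DNA content was profiled by flow cytometry.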

Data set [14] has as its system U2OS. Kind of data set: Reversal of nocodazole-induced mitotic arrest in human U2OS cells assessed as accumulation of 4N phosphorylated Histone H3-negative cells incubated for 16 hrs by flow cytometry. It counts as functional, cell-based. As to conditions: dose 5-10 µM.
For a further data set, the system named is TERT-RPE1. Kind of data set: Antiproliferative activity against hTERT-RPE1 cells assessed as loss of clonal survival upto 25 uM incubated for 10 days by crystal violet staining based assay. The format is toxicity, cell-based. The settings on record: human, tert-rpe1, 240 h, time 10 day. The procedure, abridged:
(§1)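 Colony outgrowth: cells plated at 200 cells per 60-mm dish, exposed to compound or DMSO vehicle and stained with crystal violet after 10 days. HCT116 grown in McCoy's 5A; A549 and HeLa in DMEM; hTERT-RPE1 in DMEM/F-12. All media had 10% FBS and penicillin/streptomycin, 37°C, 5% CO2. Quantified from 3 independent experiments, mean + SD, Student's t test.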

Another data set relates to HeLa. Kind of data set: Antiproliferative activity against human HeLa cells assessed as loss of clonal survival upto 10 uM incubated for 10 days by crystal violet staining based assay. It counts as functional, cell-based. The settings on record: time 10.0 day. The procedure, abridged: as §1
Data set [15] concerns the target T1, ALK tyrosine kinase receptor (Homo sapiens, UniProt Q9UM73). Kind of data set: Inhibition of ALK (unknown origin) assessed as residual enzyme activity at 10 uM by Ambit kinase binding assay relative to control.
Target sequence in this assay (Q9UM73 19-1620 limits assumed): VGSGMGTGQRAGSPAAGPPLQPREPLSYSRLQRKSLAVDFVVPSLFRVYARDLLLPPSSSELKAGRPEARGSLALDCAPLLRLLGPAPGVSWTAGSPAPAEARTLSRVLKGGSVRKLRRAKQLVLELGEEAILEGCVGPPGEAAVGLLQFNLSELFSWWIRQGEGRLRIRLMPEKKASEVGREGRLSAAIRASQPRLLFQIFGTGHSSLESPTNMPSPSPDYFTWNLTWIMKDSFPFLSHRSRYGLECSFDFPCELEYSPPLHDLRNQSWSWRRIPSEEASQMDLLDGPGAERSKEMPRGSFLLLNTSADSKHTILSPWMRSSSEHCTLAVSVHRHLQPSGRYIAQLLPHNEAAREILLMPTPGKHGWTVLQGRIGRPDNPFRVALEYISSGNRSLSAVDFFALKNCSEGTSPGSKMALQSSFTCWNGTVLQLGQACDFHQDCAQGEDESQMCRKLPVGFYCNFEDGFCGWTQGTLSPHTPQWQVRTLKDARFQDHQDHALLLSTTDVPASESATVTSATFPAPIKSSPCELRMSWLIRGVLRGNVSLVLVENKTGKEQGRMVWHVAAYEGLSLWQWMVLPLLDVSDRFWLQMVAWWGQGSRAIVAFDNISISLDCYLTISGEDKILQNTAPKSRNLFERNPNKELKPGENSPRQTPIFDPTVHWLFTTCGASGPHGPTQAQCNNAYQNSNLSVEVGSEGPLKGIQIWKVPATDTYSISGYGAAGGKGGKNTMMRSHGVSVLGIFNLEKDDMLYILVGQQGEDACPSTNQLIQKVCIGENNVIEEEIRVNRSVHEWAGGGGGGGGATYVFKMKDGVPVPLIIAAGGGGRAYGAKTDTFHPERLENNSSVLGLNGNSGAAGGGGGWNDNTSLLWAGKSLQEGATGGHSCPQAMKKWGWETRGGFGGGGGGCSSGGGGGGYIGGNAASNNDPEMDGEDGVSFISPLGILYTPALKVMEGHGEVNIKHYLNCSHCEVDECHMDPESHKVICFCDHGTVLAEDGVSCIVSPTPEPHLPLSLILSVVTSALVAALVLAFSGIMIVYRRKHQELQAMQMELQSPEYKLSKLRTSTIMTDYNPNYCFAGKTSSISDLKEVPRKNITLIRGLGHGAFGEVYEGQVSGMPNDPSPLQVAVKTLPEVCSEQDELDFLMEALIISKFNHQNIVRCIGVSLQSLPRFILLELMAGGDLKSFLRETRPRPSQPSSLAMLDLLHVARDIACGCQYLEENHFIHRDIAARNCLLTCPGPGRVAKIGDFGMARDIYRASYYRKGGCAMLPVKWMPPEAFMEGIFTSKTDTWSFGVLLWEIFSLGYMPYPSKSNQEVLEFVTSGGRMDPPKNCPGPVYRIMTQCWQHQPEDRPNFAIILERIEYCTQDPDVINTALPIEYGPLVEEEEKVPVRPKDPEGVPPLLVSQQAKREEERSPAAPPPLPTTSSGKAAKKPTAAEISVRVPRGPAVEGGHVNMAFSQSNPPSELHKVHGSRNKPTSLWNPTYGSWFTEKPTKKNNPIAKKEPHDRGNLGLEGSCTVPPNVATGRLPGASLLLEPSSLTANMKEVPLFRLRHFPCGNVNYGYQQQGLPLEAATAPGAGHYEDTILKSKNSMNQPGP
Data set [16] concerns the target T1, ALK tyrosine kinase receptor. Kind of data set: Binding affinity to ALK (unknown origin) assessed as dissociation constant by Ambit kinase binding assay.
Target sequence in this assay (Q9UM73 whole entry): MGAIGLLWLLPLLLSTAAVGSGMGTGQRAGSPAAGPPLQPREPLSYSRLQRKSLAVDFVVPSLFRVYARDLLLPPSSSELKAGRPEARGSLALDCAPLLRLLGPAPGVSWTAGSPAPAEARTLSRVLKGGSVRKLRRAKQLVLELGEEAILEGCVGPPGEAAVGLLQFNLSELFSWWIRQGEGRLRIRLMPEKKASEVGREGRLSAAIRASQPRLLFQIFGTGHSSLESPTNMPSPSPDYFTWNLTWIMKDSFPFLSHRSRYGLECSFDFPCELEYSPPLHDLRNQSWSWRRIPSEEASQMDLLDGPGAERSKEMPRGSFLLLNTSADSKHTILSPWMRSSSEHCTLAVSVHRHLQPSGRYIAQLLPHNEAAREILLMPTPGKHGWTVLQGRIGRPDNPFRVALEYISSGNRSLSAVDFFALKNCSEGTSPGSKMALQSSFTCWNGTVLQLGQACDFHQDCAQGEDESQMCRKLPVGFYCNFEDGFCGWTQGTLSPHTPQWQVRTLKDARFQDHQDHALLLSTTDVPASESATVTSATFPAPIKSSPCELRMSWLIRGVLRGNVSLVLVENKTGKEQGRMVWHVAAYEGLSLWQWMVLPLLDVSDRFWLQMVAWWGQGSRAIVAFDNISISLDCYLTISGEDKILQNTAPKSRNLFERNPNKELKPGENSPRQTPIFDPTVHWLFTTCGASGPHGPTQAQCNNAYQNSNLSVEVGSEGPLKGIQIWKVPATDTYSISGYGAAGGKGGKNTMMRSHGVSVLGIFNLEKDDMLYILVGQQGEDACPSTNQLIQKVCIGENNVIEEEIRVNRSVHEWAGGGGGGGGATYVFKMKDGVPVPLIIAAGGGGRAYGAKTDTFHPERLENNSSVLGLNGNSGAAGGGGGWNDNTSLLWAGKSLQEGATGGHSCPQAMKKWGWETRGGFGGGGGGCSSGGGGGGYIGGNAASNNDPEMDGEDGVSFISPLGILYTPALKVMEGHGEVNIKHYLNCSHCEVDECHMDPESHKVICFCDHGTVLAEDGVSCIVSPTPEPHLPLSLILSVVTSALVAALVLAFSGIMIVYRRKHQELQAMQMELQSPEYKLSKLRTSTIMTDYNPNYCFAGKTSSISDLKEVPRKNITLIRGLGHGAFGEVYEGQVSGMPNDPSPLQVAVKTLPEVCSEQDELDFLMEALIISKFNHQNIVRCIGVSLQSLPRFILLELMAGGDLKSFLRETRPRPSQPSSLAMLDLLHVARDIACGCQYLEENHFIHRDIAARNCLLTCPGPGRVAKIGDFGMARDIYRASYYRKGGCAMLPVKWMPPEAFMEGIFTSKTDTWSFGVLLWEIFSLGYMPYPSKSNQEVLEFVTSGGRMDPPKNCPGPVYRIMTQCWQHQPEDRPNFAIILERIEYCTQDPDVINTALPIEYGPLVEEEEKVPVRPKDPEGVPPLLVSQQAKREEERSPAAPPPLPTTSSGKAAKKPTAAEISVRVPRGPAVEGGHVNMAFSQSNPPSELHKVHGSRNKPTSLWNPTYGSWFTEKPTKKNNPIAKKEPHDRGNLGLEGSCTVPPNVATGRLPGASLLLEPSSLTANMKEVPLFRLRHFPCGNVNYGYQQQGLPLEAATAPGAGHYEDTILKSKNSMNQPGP
A further data set has as its system MCF-10A. Kind of data set: Antiproliferative activity against human MCF-10A cells at 10 uM incubated for 4 days by Syto60 staining based assay. The format is toxicity, cell-based. The settings on record: 96 h, time 4 day. The method, boiled down: (§2)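 Proliferation read by Syto60 nucleic acid stain fluorescence (excitation 635 nm, emission 695 nm) after treatment for up to 96 h. Each time point normalized to its DMSO control. Mean ± SD from 4 independent experiments. Cells kept at 37°C, 5% CO2 in 10% FBS-supplemented medium.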

Data set [17] concerns UTRM10. Kind of data set: Effect on centrosome overduplication in hydroxyurea-treated UTRM10 cells (unknown origin) at 10 to 25 uM incubated for 48 hrs by centrin staining based analysis. As to conditions: dose 10-25 µM.
In data set [18] the target is Dual specificity protein kinase CLK1 (Homo sapiens, UniProt P49759). Kind of data set: Inhibition of CLK1 (unknown origin) assessed as residual enzyme activity at 10 uM by Ambit kinase binding assay relative to control.
Data set [19] deals with Mitogen-activated protein kinase 3 (Homo sapiens) (UniProt P27361). Kind of data set: Inhibition of ERK1 (unknown origin) assessed as residual enzyme activity at 10 uM by Ambit kinase binding assay relative to control.
In data set [20] the test system is U2OS. Kind of data set: Antiproliferative activity against human U2OS cells at 10 uM incubated for 4 days by Syto60 staining based assay. The format is functional, cell-based. As to conditions: time 4.0 day. The method, boiled down: as §2
In data set [21] the test system is HCT-116. Kind of data set: Induction of apoptosis in human HCT-116 cells assessed as increase in cleaved PARP level at 5 to 10 uM measured after 48 hrs by immunoblot analysis. The format is functional, cell-based. The settings on record: dose 5-10 µM.
In another data set the test system is HeLa S3. Kind of data set: Reversal of nocodazole-induced mitotic arrest in human HeLa S3 cells expressing histone H2B-GFP assessed as DNA decondensation at 10 uM measured for 20 to 60 mins by immunofluorescence analysis. The format is functional, cell-based. The settings on record: time 20-60 min. The method, boiled down:
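HeLa S3 H2B-GFP cells were held in nocodazole (200 ng·ml⁻¹) with or without inhibitor. Mitotic exit was scored as DNA decondensation and nuclear envelope reassembly, imaged every 5 min (60X objective); 150 cells counted per population.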

For the next data set, the target named is Activated CDC42 kinase 1 (Homo sapiens, UniProt Q07912). Kind of data set: Inhibition of TNK2 (unknown origin) assessed as residual enzyme activity at 10 uM by Ambit kinase binding assay relative to control.

Aurora kinase C (Homo sapiens), sequence (Q9UQB9 whole entry): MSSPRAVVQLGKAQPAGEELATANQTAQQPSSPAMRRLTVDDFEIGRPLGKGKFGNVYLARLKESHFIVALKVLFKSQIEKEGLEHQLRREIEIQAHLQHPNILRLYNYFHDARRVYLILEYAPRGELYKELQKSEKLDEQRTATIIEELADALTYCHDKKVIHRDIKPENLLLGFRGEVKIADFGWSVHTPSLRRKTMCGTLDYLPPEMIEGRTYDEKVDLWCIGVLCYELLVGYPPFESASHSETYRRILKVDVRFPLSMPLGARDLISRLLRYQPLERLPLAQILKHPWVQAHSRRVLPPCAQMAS
Serine/threonine-protein kinase ULK3 (Homo sapiens), sequence (Q6PHR2 whole entry): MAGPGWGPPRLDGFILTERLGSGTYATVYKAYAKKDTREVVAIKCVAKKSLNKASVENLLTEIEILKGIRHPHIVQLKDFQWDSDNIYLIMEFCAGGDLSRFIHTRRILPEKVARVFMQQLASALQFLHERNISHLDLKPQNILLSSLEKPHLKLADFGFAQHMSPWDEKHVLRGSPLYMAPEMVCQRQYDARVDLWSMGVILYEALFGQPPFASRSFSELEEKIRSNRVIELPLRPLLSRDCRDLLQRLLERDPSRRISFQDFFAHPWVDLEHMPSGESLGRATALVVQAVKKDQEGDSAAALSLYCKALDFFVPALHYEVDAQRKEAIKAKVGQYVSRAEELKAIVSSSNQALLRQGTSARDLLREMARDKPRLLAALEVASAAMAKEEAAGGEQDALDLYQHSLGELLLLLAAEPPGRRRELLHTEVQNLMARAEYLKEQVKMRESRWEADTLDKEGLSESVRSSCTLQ
Mitogen-activated protein kinase 3 (Homo sapiens), sequence (P27361 whole entry): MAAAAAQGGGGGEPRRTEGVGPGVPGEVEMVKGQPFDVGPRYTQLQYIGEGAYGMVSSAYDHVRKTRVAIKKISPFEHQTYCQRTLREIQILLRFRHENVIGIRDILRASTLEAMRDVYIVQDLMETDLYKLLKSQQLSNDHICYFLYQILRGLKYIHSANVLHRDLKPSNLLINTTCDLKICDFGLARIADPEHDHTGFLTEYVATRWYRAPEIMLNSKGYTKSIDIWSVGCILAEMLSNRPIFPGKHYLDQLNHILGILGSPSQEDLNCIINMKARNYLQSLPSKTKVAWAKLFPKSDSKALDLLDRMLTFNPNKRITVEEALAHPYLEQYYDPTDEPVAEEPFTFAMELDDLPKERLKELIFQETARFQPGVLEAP
Dual specificity protein kinase CLK1, sequence (P49759 whole entry, looked up): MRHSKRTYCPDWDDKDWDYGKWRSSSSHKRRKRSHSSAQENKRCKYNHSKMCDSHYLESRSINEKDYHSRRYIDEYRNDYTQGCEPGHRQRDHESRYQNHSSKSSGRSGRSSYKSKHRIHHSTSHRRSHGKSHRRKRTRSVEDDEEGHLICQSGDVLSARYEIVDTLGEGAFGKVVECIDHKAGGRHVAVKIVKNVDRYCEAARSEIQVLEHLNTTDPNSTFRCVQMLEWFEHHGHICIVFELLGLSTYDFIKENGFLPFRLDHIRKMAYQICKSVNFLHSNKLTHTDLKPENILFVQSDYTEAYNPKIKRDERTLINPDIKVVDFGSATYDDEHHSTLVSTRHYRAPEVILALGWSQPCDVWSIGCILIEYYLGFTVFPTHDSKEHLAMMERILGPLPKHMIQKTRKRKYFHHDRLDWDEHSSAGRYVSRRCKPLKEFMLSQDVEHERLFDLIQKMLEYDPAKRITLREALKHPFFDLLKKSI

As for `O=C1c2ccccc2-c2n[nH]c3cccc1c23`, the Activity in [1] amounted to 10%; in data set [2], 2.2%; in data set [3] it was 1.9%; in [4] it was 23%; in [5], 11%; in data set [6] it was 18%. For the same compound, the Activity in [7] was found to be 2.4%.

As for `COc1cc(N2CCC(O)CC2)ccc1Nc1cc(Nc2ccccc2S(=O)(=O)C(C)C)c2cc[nH]c2n1`, in data set [8], the inhibition entry is “Active”. For the same compound, the Activity was 1% in the data set with U2OS [9]; “Dose-Dependent Effect” in the data set with U2OS [14]; “Toxic” in the data set with TERT-RPE1; 8.9% in data set [15]; “Toxic” in the data set with MCF-10A; 17% in data set [18]. Also, the figures for the Activity (in data set [19]; on Activated CDC42 kinase 1) were 23% and 14%, respectively. In addition, the Kd came out at 1200 nM in data set [10] and 21 nM in data set [16]. For the same compound, the outcome in the data set on U2OS [11], in the data set with HCT-116 [13], in the data set with HeLa, in the data set on U2OS [20], in the data set with HCT-116 [21] and in the data set on HeLa S3 was Active. For the same compound, the outcome with UTRM10 [12] and with UTRM10 [17] was inactive.
